Five molecules from ChEMBL document CHEMBL1156702, “Synthesis and molecular modelling of unsaturated exomethylene pyranonucleoside analogues with antitumor and antiviral activities” (Eur J Med Chem, 2008) can be followed below.

One may read the CC50 as the concentration that lowers cell viability or growth by half.

Data set [1] can be described thus: Cytotoxicity against human H4 cells after 72 hrs. It counts as cell-based. In a few lines:
(§1)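 Cells kept in DMEM with 5% foetal calf serum, L-glutamine, penicillin/streptomycin at 37 °C, 5% CO2. Seeded cells exposed to 3-fold serial dilutions (starting 0.5 mg/mL; DMSO stock, final DMSO <0.1%) for 72 h at 37 °C. Treated wells (n=2) compared with controls (n=24). CC50 taken from concentration-effect curve.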

Data set [2] is described as follows: Cytotoxicity against human Caco-2 cells after 72 hrs. It counts as cell-based. The procedure, abridged: as §1
A short description of data set [3]: Ratio of CC50 for human Caco-2 cells to IC50 for rotavirus RF assessed by inhibition of infectivity following virus attachment.

In turn, `C=C1[C@@H](CO)O[C@H](n2ccc(=O)[nH]c2=O)[C@@H](O)[C@H]1O` gave a CC50 at 72 h in data set [1] of 1850 µM.
Same read-out and setting: in the case of `O=C1C=C[C@@H](n2ccc(=O)[nH]c2=O)O[C@@H]1CO` it was 2100 µM.
The same measure, in the same setting: the result for `C=C1C=C[C@@H](n2ccc(=O)[nH]c2=O)O[C@@H]1CO` reads 2120 µM.
On the same count and under the same terms, the result for `C=C1C=C[C@@H](n2ccc(=O)[nH]c2=O)O[C@@H]1COC(c1ccccc1)(c1ccccc1)c1ccccc1` reads 1040 µM.
Take `Cc1cn([C@H]2C[C@H](N=[N+]=[N-])[C@@H](CO)O2)c(=O)[nH]c1=O` [ZIDOVUDINE]: the 50% cytotoxic concentration (CC50) at 72 h in data set [2] is 56.1 µM. In addition, the “Ratio CC50/IC50” value in data set [3] came to 2.5.
